From ChEMBL document CHEMBL4007483, “Design, synthesis and potent cytotoxic activity of novel 7-(N-[(substituted-sulfonyl)piperazinyl]-methyl)-camptothecin derivatives” (Bioorg Med Chem Lett, 2017) come the findings set out here.

What all share (assay type): functional, cell-based
Test [1] has as its system A549. Kind of test: Cytotoxicity against human A549 cells after 72 hrs by sulforhodamine B assay. The settings on record: A549, 72 h. In outline:
(§1)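 Cells seeded at 3–5 × 10^3 per well in RPMI-1640 with 10% FBS containing graded sample concentrations, exposed 72 h. Attached cells fixed with cold 50% trichloroacetic acid 30 min, stained with 0.04% SRB 30 min. Bound dye solubilized in 10 mM Tris-base, absorbance read at 515 nm; IC50 from concentration series.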

Test [2] concerns MDA-MB-231. Put plainly: Cytotoxicity against human MDA-MB-231 cells after 72 hrs by sulforhodamine B assay. As to conditions: MDA-MB-231, 72 h. An outline of the steps:
as §1
(In general: Sulforhodamine B stains cellular protein and so reports cell mass.)

Test [3] has as its system KB. Kind of test: Cytotoxicity against human KB cells after 72 hrs by sulforhodamine B assay. An outline of the steps: as §1
Test [4] in a line: Cytotoxicity against human KBVIN cells after 72 hrs by sulforhodamine B assay. An outline of the steps: as §1
Test [5] has as its system MCF7. Put plainly: Cytotoxicity against human MCF7 cells after 72 hrs by sulforhodamine B assay. The settings on record: MCF7, 72 h. In outline:
as §1

Molecules are shown by their SMILES. pIC50: −log10 of the molar value.

Usually pIC50 stands for −log10 of the IC50, conventionally taken in molar units.

On to `CC[C@@]1(O)C(=O)OCc2c1cc1n(c2=O)Cc2c-1nc1ccccc1c2CN1CCN(S(=O)(=O)c2cccnc2)CC1`, for which the negative-log IC50 (pIC50) in test [1] is 7.66; in test [2], 6.97; in test [3] it was 7.17; in test [4], 6.49; in test [5], 7.21.

Consider `CC[C@@]1(O)C(=O)OCc2c1cc1n(c2=O)Cc2c-1nc1ccccc1c2CN1CCN(S(=O)(=O)Cc2ccccc2)CC1`, for which the pIC50 is 7.56 in test [1]; 6.26 in test [2]; 6.71 in test [3]; 6.38 in test [4]; 6.44 in test [5].

Consider `CC[C@@]1(O)C(=O)OCc2c1cc1n(c2=O)Cc2c-1nc1ccccc1c2CN1CCN(S(=O)(=O)c2cc(F)cc(F)c2)CC1`, for which the pIC50 in test [1] was 9.15; in test [2], 7.08; in test [3], 7.68; in test [4] it was 6.58; in test [5], 7.25.

On to `CCCCS(=O)(=O)N1CCN(Cc2c3c(nc4ccccc24)-c2cc4c(c(=O)n2C3)COC(=O)[C@]4(O)CC)CC1`, for which the pIC50 is 8.40 in test [1]; 6.87 in test [2]; 8.07 in test [3]; 6.69 in test [4]; 7.13 in test [5].

As to `CC[C@@]1(O)C(=O)OCc2c1cc1n(c2=O)Cc2c-1nc1ccccc1c2CN1CCN(S(=O)(=O)c2ccc(Cl)cc2)CC1`, the negative-log IC50 (pIC50) in test [1] was 8.16; in test [2], 7.12; in test [3], 7.01; in test [4] it was 7.69; in test [5], 7.46.

With `CC[C@@]1(O)C(=O)OCc2c1cc1n(c2=O)Cc2c-1nc1ccccc1c2CN1CCN(S(=O)(=O)c2cccs2)CC1`, the pIC50 is 9.68 in test [1]; 7.52 in test [2]; 7.15 in test [3]; 7.24 in test [4]; 8.10 in test [5].

Turning to `CC[C@@]1(O)C(=O)OCc2c1cc1n(c2=O)Cc2c-1nc1ccccc1c2CN1CCN(S(=O)(=O)c2ccc(OC)cc2)CC1`, the pIC50 in test [1] was 8.27; in test [2], 6.91; in test [3], 7.68; in test [4], 6.85; in test [5] it was 7.15.

In the case of `CC[C@@]1(O)C(=O)OCc2c1cc1n(c2=O)Cc2c-1nc1ccccc1c2CN1CCN(S(=O)(=O)c2ccc(F)cc2)CC1`, the negative-log IC50 (pIC50) in test [1] is 9.30; in test [2], 7.20; in test [3], 7.12; in test [4], 7.59; in test [5], 7.42.

On to `CC[C@@]1(O)C(=O)OCc2c1cc1n(c2=O)Cc2c-1nc1ccccc1c2CN1CCN(S(=O)(=O)c2cc(OC)cc(OC)c2)CC1`, for which the pIC50 in test [1] is 8.85; in test [2] it was 8.19; in test [3] it was 8.54; in test [4] it was 8.92; in test [5], 7.47.

In the case of `CC[C@@]1(O)C(=O)OCc2c1cc1n(c2=O)Cc2c-1nc1ccccc1c2CN1CCN(S(=O)(=O)c2ccc([N+](=O)[O-])cc2)CC1`, the pIC50 in test [1] is 7.53; in test [2], 6.46; in test [3], 7.26; in test [4], 6.32; in test [5], 7.02.

Regarding `CC[C@@]1(O)C(=O)OCc2c1cc1n(c2=O)Cc2c-1nc1ccccc1c2CN1CCN(S(=O)(=O)c2ccc(C(C)C)cc2)CC1`, the pIC50 in test [1] was 8.36; in test [2] it was 6.91; in test [3], 7.80; in test [4], 7.09; in test [5], 7.17.

On to `CC[C@@]1(O)C(=O)OCc2c1cc1n(c2=O)Cc2c-1nc1ccccc1c2CN1CCN(S(=O)(=O)N(C)C)CC1`, for which the pIC50 is 8.14 in test [1]; 6.47 in test [2]; 7.10 in test [3]; 6.85 in test [4]; 7.15 in test [5].

`CC[C@@]1(O)C(=O)OCc2c1cc1n(c2=O)Cc2cc3ccccc3nc2-1` [CAMPTOTHECIN]: the negative-log IC50 (pIC50) in test [1] is 8.06; in test [2] it was 6.51; in test [3], 7.30; in test [4], 7.80; in test [5] it was 7.06.

Consider `CC[C@@]1(O)C(=O)OCc2c1cc1n(c2=O)Cc2cc3c(CN(C)C)c(O)ccc3nc2-1` [TOPOTECAN], for which, in test [4], the pIC50 is 6.54.

Regarding `CC[C@@]1(O)C(=O)OCc2c1cc1n(c2=O)Cc2c-1nc1ccccc1c2CN1CCN(S(=O)(=O)c2ccccc2)CC1`, the pIC50 is 9.60 in test [1]; 7.33 in test [2]; 8.70 in test [3]; 7.15 in test [4]; 8.31 in test [5].

Take `CC[C@@]1(O)C(=O)OCc2c1cc1n(c2=O)Cc2c-1nc1ccccc1c2CN1CCN(S(=O)(=O)c2ccc(C)cc2)CC1`: the pIC50 in test [1] is 9.05; in test [2], 7.07; in test [3], 7.07; in test [4], 7.46; in test [5] it was 7.74.

`CCc1c2c(nc3ccc(OC(=O)N4CCC(N5CCCCC5)CC4)cc13)-c1cc3c(c(=O)n1C2)COC(=O)[C@]3(O)CC` [IRINOTECAN] had a pIC50 in test [4] below 4.70.

For the compound `CC[C@@]1(O)C(=O)OCc2c1cc1n(c2=O)Cc2c-1nc1ccccc1c2CN1CCN(S(=O)(=O)c2ccc3ccccc3c2)CC1`, the pIC50 in test [1] was 7.89; in test [2], 6.95; in test [3], 7.35; in test [4], 6.78; in test [5] it was 7.09.

For the compound `CCc1ccc(S(=O)(=O)N2CCN(Cc3c4c(nc5ccccc35)-c3cc5c(c(=O)n3C4)COC(=O)[C@]5(O)CC)CC2)cc1`, the pIC50 was 9.19 in test [1]; 6.98 in test [2]; 7.96 in test [3]; 6.90 in test [4]; 7.21 in test [5].
